According to ChEMBL document CHEMBL1126904, “Inhibitors of cholesterol biosynthesis. 1. 3,5-Dihydroxy-7-(N-imidazolyl)-6-heptenoates and -heptanoates, a novel series of HMG-CoA reductase inhibitors” (J Med Chem, 1993):
pIC50: −log10 of the molar value.

Experiments:
[1] = molecular target: T1, 3-hydroxy-3-methylglutaryl-coenzyme A reductase (Rattus norvegicus, UniProt P51639); assay: Inhibitory activity against washed rat liver microsomal HMG-CoA reductase (HMGR)
T1 sequence (P51639 whole entry): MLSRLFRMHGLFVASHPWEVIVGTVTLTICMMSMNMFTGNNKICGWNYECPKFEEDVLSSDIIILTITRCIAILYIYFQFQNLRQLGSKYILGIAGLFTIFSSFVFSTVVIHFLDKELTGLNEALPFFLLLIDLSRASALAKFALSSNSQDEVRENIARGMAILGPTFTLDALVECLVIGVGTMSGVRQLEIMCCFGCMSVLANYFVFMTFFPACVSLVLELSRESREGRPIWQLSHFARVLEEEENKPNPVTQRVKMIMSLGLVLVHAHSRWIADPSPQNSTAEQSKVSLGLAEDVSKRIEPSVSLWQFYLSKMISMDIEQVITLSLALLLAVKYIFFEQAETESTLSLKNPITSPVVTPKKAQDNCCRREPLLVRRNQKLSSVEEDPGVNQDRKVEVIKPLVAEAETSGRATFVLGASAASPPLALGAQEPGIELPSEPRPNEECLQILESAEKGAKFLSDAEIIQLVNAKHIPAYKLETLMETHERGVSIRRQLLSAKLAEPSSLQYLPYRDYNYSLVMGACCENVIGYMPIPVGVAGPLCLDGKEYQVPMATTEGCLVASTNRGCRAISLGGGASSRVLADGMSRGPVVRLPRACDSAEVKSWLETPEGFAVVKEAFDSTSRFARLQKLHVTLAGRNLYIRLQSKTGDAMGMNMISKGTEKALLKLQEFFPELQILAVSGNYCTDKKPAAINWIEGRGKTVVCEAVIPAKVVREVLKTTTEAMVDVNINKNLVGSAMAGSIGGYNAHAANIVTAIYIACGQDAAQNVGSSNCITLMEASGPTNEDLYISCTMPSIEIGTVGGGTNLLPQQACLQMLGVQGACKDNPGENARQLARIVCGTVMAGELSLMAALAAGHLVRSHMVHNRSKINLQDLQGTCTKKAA
How it was run: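 Male Wistar rats (100–120 g) on reversed light cycle, killed at 0800 h; washed liver microsomes (10000g then 105000g spins, 4 °C) in buffer A (50 mM K phosphate pH 7.4, 250 mM NaCl, 10 mM EDTA, 1 mM DTT). Enzyme+inhibitor preincubated 10 min 37 °C; NADPH-regenerating system plus [3-14C]HMG-CoA added; HCl stop, lactonization, anion-exchange isolation of [14C]mevalonate, scintillation. Five concentrations, duplicate, ≥2 occasions; pravastatin reference.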

[2] = Partition coefficient (logD7.4); format: physicochemical; details: octanol/water, pH 7.4
How it was run: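 log D by HPLC in n-octanol–water: compound dissolved in pH 7.4 aqueous borax-phosphate buffer saturated with n-octanol, eluted through a column of n-octanol physically bonded to fractionated hyflosuperpel.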

HepG2 = assay: Tested for ability to inhibit the incorporation of [14C]- acetate in to cholesterol in HepG2 cells; format: functional, cell-based; details: Homo sapiens
How it was run: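 HepG2 cells in MEM + 10% fetal calf serum to 80% confluency, switched to serum-free MEM; inhibitor and sodium [14C]acetate added together, 3 h. Saponified, petroleum ether extract; [14C]cholesterol separated by reverse-phase HPLC and measured by radioactivity flow monitor. At least five concentrations, triplicate, run twice; lovastatin standard.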

Row | SMILES | pIC50 [1] | logD [2] | pIC50 (HepG2)
1 | CC(C)c1nc(-c2ccc(F)cc2)c(-c2ccc(F)cc2)n1/C=C/[C@H](O)C[C@H](O)CC(=O)O | 6.15 |  | 
2 | CC(C)c1nc(-c2ccc(F)cc2)c(-c2ccc(F)cc2)n1/C=C/[C@H](O)C[C@@H](O)CC(=O)O | 5.70 |  | 
3 | Cc1cccc(-c2nc(C(F)(F)F)n(CC[C@@H](O)C[C@@H](O)CC(=O)O)c2-c2ccc(F)cc2)c1 | 7.54 |  | 
4 | COc1ccc(-c2nc(C(F)(F)F)n(CC[C@@H](O)C[C@@H](O)CC(=O)O)c2-c2ccc(F)cc2)cc1 | 7.17 |  | 
5 | O=C(O)C[C@H](O)C[C@H](O)CCn1c(C(F)(F)F)nc(-c2ccc(F)cc2)c1-c1ccc(F)cc1 | 7.42 |  | 
6 | CC(C)c1nc(-c2ccc(F)cc2)c(-c2ccc(F)cc2)n1/C=C/[C@@H](O)C[C@@H](O)CC(=O)O [listing 1 of 2 here] | 8.70 | 0.72 | 8.28
7 | COc1ccc(-c2c(-c3ccc(F)cc3)nc(C(F)(F)F)n2CC[C@@H](O)C[C@@H](O)CC(=O)O)cc1 | 6.38 |  | 
8 | O=C(O)C[C@H](O)C[C@H](O)CCn1c(C(F)(F)F)nc(-c2ccc(F)cc2)c1-c1cccs1 | 6.67 |  | 
9 | O=C(O)C[C@H](O)C[C@H](O)CCn1c(C(F)(F)F)nc(-c2ccccc2)c1-c1ccc(F)cc1 | 7.51 |  | 
10 | Cc1cc(C)cc(-c2c(-c3ccc(F)cc3)nc(C(F)(F)F)n2CC[C@@H](O)C[C@@H](O)CC(=O)O)c1 | 7.42 |  | 
11 | CC(C)c1nc(-c2ccccc2)n(-c2ccc(F)cc2)c1/C=C/[C@@H](O)C[C@@H](O)CC(=O)O | 8.59 |  | 
12 | Cc1cc(-c2c(-c3ccc(F)cc3)nc(C(C)C)n2/C=C/[C@@H](O)C[C@@H](O)CC(=O)O)cc(C)c1F | 7.52 |  | 
13 | Cc1cc(F)ccc1-c1c(-c2ccc(F)cc2)nc(C(C)C)n1/C=C/[C@@H](O)C[C@@H](O)CC(=O)O | 8.40 | 0.86 | 
14 | CC(C)c1nc(-c2cccnc2)c(-c2ccc(F)cc2)n1/C=C/[C@@H](O)C[C@@H](O)CC(=O)O | 9.00 | -0.43 | 
15 | Cc1ccc(-c2c(-c3ccc(F)cc3)nc(C(F)(F)F)n2CC[C@@H](O)C[C@@H](O)CC(=O)O)cc1 | 6.12 |  | 
16 | Cc1cc(C)cc(-c2c(-c3ccc(F)cc3)nc(C(C)C)n2/C=C/[C@@H](O)C[C@@H](O)CC(=O)O)c1 | 7.25 |  | 
17 | CC(C)(C)c1nc(-c2ccc(F)cc2)c(-c2ccc(F)cc2)n1/C=C/[C@@H](O)C[C@@H](O)CC(=O)O | 8.15 |  | 
18 | CN(C)c1nc(-c2ccc(F)cc2)c(-c2ccc(F)cc2)n1/C=C/[C@@H](O)C[C@@H](O)CC(=O)O | 8.05 |  | 
19 | O=C(O)C[C@H](O)C[C@H](O)CCn1c(C(F)(F)F)nc(-c2ccc(F)cc2)c1-c1cccc(Cl)c1 | 7.39 |  | 
20 | Cc1ccc(-c2nc(C(F)(F)F)n(CC[C@@H](O)C[C@@H](O)CC(=O)O)c2-c2ccc(F)cc2)cc1 | 7.37 |  | 
21 | O=C(O)C[C@H](O)C[C@H](O)CCn1c(C(F)(F)F)nc(-c2ccc(F)cc2)c1-c1cccnc1 | < 6.00 |  | 
22 | Cc1cccc(-c2c(-c3ccc(F)cc3)nc(C(F)(F)F)n2CC[C@@H](O)C[C@@H](O)CC(=O)O)c1 | 7.13 |  | 

Row | SMILES | pIC50 [1] | logD [2] | pIC50 (HepG2)
23 | CCc1cc(-c2c(-c3ccc(F)cc3)nc(C(C)C)n2/C=C/[C@@H](O)C[C@@H](O)CC(=O)O)cc(CC)c1F | 7.00 |  | 
24 | O=C(O)C[C@H](O)C[C@H](O)CCn1c(C(F)(F)F)nc(-c2cccs2)c1-c1ccc(F)cc1 | 7.19 |  | 
25 | CC(C)c1c(-c2ccc(F)cc2)nc(-c2ccc(F)cc2)n1/C=C/[C@@H](O)C[C@@H](O)CC(=O)O | 9.00 | 0.83 | 
26 | CC(C)c1nc(-c2ccc(F)cc2)c(-c2ccc(F)cc2)n1CC[C@@H](O)C[C@@H](O)CC(=O)O | 6.50 |  | 
27 | CC(C)c1nc(-c2cccc(S(C)(=O)=O)c2)c(-c2ccc(F)cc2)n1/C=C/[C@@H](O)C[C@@H](O)CC(=O)O | 8.70 | -0.6 | 
28 | O=C(O)C[C@H](O)C[C@H](O)CCn1c(C(F)(F)F)nc(-c2ccc(F)cc2)c1-c1ccccc1 | 6.70 |  | 
29 | COc1cccc(-c2c(-c3ccc(F)cc3)nc(C(F)(F)F)n2CC[C@@H](O)C[C@@H](O)CC(=O)O)c1 | 6.87 |  | 
30 | Cc1cc(-c2nc(C(C)C)n(/C=C/[C@@H](O)C[C@@H](O)CC(=O)O)c2-c2ccc(F)cc2)cc(C)c1Cl | 8.70 | 2.27 | 9.05
31 | Cc1cc(-c2nc(C(F)(F)F)n(CC[C@@H](O)C[C@@H](O)CC(=O)O)c2-c2ccc(F)cc2)cc(C)c1F | 7.49 |  | 
32 | O=C(O)C[C@H](O)C[C@H](O)CCn1c(C(F)(F)F)nc(-c2ccc(C(F)(F)F)cc2)c1-c1ccc(F)cc1 | 6.70 |  | 
33 | O=C(O)C[C@H](O)C[C@H](O)CCn1c(C(F)(F)F)nc(-c2cccc(Cl)c2)c1-c1ccc(F)cc1 | 7.77 |  | 
34 | CC(C)c1nc(-c2ccc(F)cc2)c(-c2cccc(Cl)c2)n1/C=C/[C@@H](O)C[C@@H](O)CC(=O)O | 8.10 |  | 
35 | CC(C)c1nc(-c2ccc(F)cc2)c(-c2cc(Cl)cc(Cl)c2)n1/C=C/[C@@H](O)C[C@@H](O)CC(=O)O | 7.66 |  | 
36 | O=C(O)C[C@H](O)C[C@H](O)/C=C/n1c(C(F)(F)F)nc(-c2ccc(F)cc2)c1-c1ccc(F)cc1 | 7.89 | 0.73 | 7.80
37 | O=C(O)C[C@H](O)C[C@H](O)CCn1c(C(F)(F)F)nc(-c2ccc(F)cc2)c1-c1ccc(C(F)(F)F)cc1 | < 6.00 |  | 
38 | Cc1cc(C)cc(-c2nc(C(F)(F)F)n(CC[C@@H](O)C[C@@H](O)CC(=O)O)c2-c2ccc(F)cc2)c1 | 7.62 |  | 
39 | Cc1cc(-c2c(-c3ccc(F)cc3)nc(C(F)(F)F)n2CC[C@@H](O)C[C@@H](O)CC(=O)O)cc(C)c1F | 7.51 |  | 
40 | CC(C)c1nc(-c2ccc(F)cc2)c(-c2ccc(F)cc2)n1/C=C/[C@@H](O)C[C@@H](O)CC(=O)O [listing 2 of 2 here] | 9.00 |  | 8.60
41 | O=C(O)C[C@H](O)C[C@H](O)CCn1c(C(F)(F)F)nc(-c2cccnc2)c1-c1ccc(F)cc1 | 7.18 |  | 
42 | CNc1cccc(-c2nc(C(C)C)n(/C=C/[C@@H](O)C[C@@H](O)CC(=O)O)c2-c2ccc(F)cc2)c1 | 8.52 | -0.05 | 
43 | COc1cccc(-c2nc(C(F)(F)F)n(CC[C@@H](O)C[C@@H](O)CC(=O)O)c2-c2ccc(F)cc2)c1 | 7.70 |  | 
44 | Cc1nc(-c2ccc(F)cc2)c(-c2ccc(F)cc2)n1/C=C/[C@@H](O)C[C@@H](O)CC(=O)O | < 7.00 |  | 
